Legend:
Format in all cases: tissue-based
[1] = substrate: Cc1ccc(S)cc1; test: (§1) Apparent binding constant for purified human kidney TPMT
Procedure, shortened: (§2)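 Enzyme purified >300-fold from human kidney (100000g supernatant, ammonium sulfate, DEAE-A25, Sephadex G-100). The thiophenol replaced 6-MP as methyl acceptor, with 25 μM [14C-methyl]AdoMet at pH 6.7 and 37 °C for 30 min. Stopped with borate pH 10, extracted, scintillation counted. Five or more concentrations near Km in triplicate, at least twice. Apparent Km by Wilkinson method, averaged.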

[2] = substrate: O=C(O)c1ccccc1S; test: as §1; procedure, shortened: as §2
[3] = substrate: O=[N+]([O-])c1ccc(S)cc1; test: as §1; procedure, shortened: as §2
[4] = substrate: Sc1ccc(Cl)cc1; test: as §1; procedure, shortened: as §2
[5] = substrate: Sc1ccccc1Br; test: as §1; procedure, shortened: as §2
[6] = substrate: COc1ccc(S)cc1; test: as §1; procedure, shortened: as §2
[7] = substrate: CC(=O)Nc1ccc(S)cc1; test: as §1; procedure, shortened: as §2
[8] = substrate: Fc1ccc(S)cc1; test: as §1; procedure, shortened: as §2
[9] = substrate: Nc1ccccc1S; test: as §1; procedure, shortened: as §2
[10] = substrate: Sc1ccccc1; test: as §1; procedure, shortened: as §2
[11] = substrate: Sc1ccc(Br)cc1; test: as §1; procedure, shortened: as §2
[12] = substrate: COc1cccc(S)c1; test: as §1; procedure, shortened: as §2
[13] = substrate: Sc1cccc(Cl)c1; test: as §1; procedure, shortened: as §2
[14] = substrate: COc1ccccc1S; test: as §1; procedure, shortened: as §2

B1: Thiopurine S-methyltransferase (Homo sapiens), P51580 (protein)
chain: MDGTRTSLDIEEYSDTEVQKNQVLTLEEWQDKWVNGKTAFHQEQGHQLLKKHLDTFLKGKSGLRVFFPLCGKAVEMKWFADRGHSVVGVEISELGIQEFFTEQNLSYSEEPITEIPGTKVFKSSSGNISLYCCSIFDLPRTNIGKFDMIWDRGALVAINPGDRKCYADTMFSLLGKKFQYLLCVLSYDPTKHPGPPFYVPHAEIERLFGKICNIRCLEKVDAFEERHKSWGIDCLFEKLYLLTEK
Km [1]: 5.9 µM
Km [2]: 7.8 µM
Km [3]: 6.5 µM
Km [4]: 3.6 µM
Km [5]: 0.8 µM
Km [6]: 3.2 µM
Km [7]: 2.1 µM
Km [8]: 5.6 µM
Km [9]: 2.5 µM
Km [10]: 3.9 µM
Km [11]: 4.8 µM
Km [12]: 2.1 µM
Km [13]: 2.4 µM
Km [14]: 2.6 µM

Source: ChEMBL document CHEMBL1123412, “Thiopurine methyltransferase: structure-activity relationships for benzoic acid inhibitors and thiophenol substrates” (J Med Chem, 1986)
